Columns and labels:
[1] = target: Estrogen receptor (Bos taurus) (UniProt Q9XSB5+P49884); assay: Displacement of 17-beta-[3H]-estradiol from estrogen receptor relative to 17-beta-estradiol; format: protein assay
Outline: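 Competitive binding with calf uterine cytosol as receptor source and 17β-[3H]estradiol (0.723 pmol per tube) as tracer. Compounds were dissolved in ethanol, diluted in TRIS buffer to six to eight concentrations and incubated overnight at 4 °C. Free ligand was removed with dextran-charcoal (90 min, 4 °C), then supernatant was scintillation counted. Nonspecific binding was set with 2 nmol estradiol. RBA = ratio of 50%-inhibiting concentrations (estradiol/sample) × 100%.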

[2] = target: T1, Estrogen receptor (Homo sapiens) (UniProt P03372); assay: Transcriptional activation in MCF-7-2a cells expressing estrogen receptor alpha at 10e-6 M; format: functional, cell-based
T1 sequence (whole entry): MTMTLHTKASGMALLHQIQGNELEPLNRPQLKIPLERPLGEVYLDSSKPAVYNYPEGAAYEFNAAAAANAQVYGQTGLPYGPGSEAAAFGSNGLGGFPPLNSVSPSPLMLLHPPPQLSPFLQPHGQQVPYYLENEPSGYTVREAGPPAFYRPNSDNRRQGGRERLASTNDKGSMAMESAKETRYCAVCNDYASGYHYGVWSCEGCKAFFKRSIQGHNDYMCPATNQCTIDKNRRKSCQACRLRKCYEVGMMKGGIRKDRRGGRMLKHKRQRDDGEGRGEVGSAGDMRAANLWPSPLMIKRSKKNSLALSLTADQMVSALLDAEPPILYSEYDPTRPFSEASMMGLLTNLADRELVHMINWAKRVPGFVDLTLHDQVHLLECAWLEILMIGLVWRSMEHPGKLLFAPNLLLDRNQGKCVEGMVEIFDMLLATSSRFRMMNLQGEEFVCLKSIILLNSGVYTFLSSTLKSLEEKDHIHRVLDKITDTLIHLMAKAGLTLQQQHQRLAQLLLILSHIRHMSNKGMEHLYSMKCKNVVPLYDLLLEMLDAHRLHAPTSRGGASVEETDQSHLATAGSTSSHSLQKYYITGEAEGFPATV
Outline: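 MCF-7-2a cells were precultured one week in DMEM with L-glutamine, antibiotics and dextran/charcoal-treated BCS (50 mL/L), then seeded in six-well plates. After 24 h compounds were added (10^-5 to 10^-10 M final) and cells incubated 50 h, then lysed 20 min at room temperature. Luciferase luminescence (RLU) was read for 10 s and normalized to Bradford protein.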

| SMILES | RBA [1] [%] | Activation [2] [%] |
| --- | --- | --- |
| COc1ccc(-c2[nH]cnc2-c2c(Cl)cc(OC)cc2Cl)c(Cl)c1 | 0 | 6 |
| Oc1ccc(-c2[nH]cnc2-c2c(Cl)cc(O)cc2Cl)c(Cl)c1 | 0.1 | 27 |
| Oc1ccc([C@H]2NCCN[C@H]2c2c(Cl)cc(O)cc2Cl)c(Cl)c1 | < 0.02 | 20 |
| COc1ccc([C@H]2N=CN[C@H]2c2c(Cl)cc(OC)cc2Cl)c(Cl)c1 | 0 | 6 |
| N[C@H](c1ccc(O)cc1Cl)[C@@H](N)c1c(Cl)cc(O)cc1Cl | 1.5 | 98 |
| COc1ccc([C@H]2NCCN[C@H]2c2c(Cl)cc(OC)cc2Cl)c(Cl)c1 | 0 | 3 |
| COc1ccc([C@@H](N)[C@@H](N)c2c(Cl)cc(OC)cc2Cl)c(Cl)c1 | 0 | 0 |

Reference: ChEMBL document CHEMBL1134500, “Investigations of new lead structures for the design of selective estrogen receptor modulators” (J Med Chem, 2001)
